The text below walks through data of ChEMBL document CHEMBL3763021 (Eur J Med Chem, 2016).

Series [1] is described as follows: Inhibition of Sonic-induced hedgehog signalling in mouse NIH3T3 cells after 48 hrs by Gli-luciferase reporter assay. The note with it: NIH3T3, 48 h. Type of series: cell-based. In short, it runs like this: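 NIH3T3 cells stably carrying a Gli-luciferase reporter were kept in DMEM with 10% FBS and 1 µg/mL puromycin, then seeded at 2×10^4 cells/well overnight at 37 °C. Compounds at 0.05–300 nM (8 concentrations) were added in medium with 0.5% FBS and 0.7 µg/mL Sonic Hh agonist, n=4 wells, for 48 h. Readout was the Firefly/Renilla luciferase ratio in lysates.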

A short description of series [2]: Cmax in Sprague-Dawley rat at 1 mg/kg, iv by LC/MS/MS analysis. More on the design: dose 1 mg/kg, route intravenous. The note with it: in vivo. Type of series: ADME, organism-based. In short, it runs like this:
(§1)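 Male SD rats, 180–240 g, 3 per compound; single dose of 1 mg/kg iv or 5 mg/kg po, dosing volume 5 mL/kg. Blood was sampled from 2 min to 24 h and centrifuged at 4 °C. Plasma underwent protein precipitation, then LC/MS/MS in SRM mode with an internal standard. Parameters were derived by noncompartmental analysis.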

Series [3] can be described thus: AUC (0 to t) in Sprague-Dawley rat at 1 mg/kg, iv by LC/MS/MS analysis. Type of series: ADME, organism-based. The note with it: in vivo. The essentials:
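Male SD rats, 3 per compound, 180–240 g, single iv dose at 1 mg/kg, dosing volume 5 mL/kg. Blood sampled at 2, 5, 15, 30 min and 1, 2, 4, 6, 8, 10, 24 h, then centrifuged at 4 °C. Plasma protein-precipitated and analysed by LC/MS/MS in SRM mode with internal standard. AUC(0-t) obtained by noncompartmental analysis.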

Series [4] in a line: Apparent volume of distribution in Sprague-Dawley rat at 1 mg/kg, iv by LC/MS/MS analysis. The note with it: in vivo.
Series [5] in a line: Clearance in Sprague-Dawley rat at 1 mg/kg, iv by LC/MS/MS analysis. Type of series: ADME, organism-based. The note with it: in vivo. In short, it runs like this: as §1
Series [6] in a line: Mean resident time (0 to t) in Sprague-Dawley rat at 1 mg/kg, iv by LC/MS/MS analysis. Type of series: ADME, organism-based. The note with it: in vivo. The essentials: as §1
A short description of series [7]: Half life in Sprague-Dawley rat at 1 mg/kg, iv by LC/MS/MS analysis. Type of series: ADME, organism-based. The note with it: in vivo. The essentials:
as §1

Compound `Cc1ccc(CN(C)C)cc1NC(=O)c1ccc(Nc2ncc(F)c(-c3ccc(OC(F)(F)F)cc3)n2)cc1` had an IC50 in series [1] of 3.19 nM.

Turning to `Cc1ccc(CN2CCCCC2)cc1NC(=O)c1ccc(Nc2nccc(-c3ccc(OC(F)(F)F)cc3)n2)cc1`, the IC50 in series [1] was 2.68 nM.

Consider `Cc1ccc(CN2CCCCC2)cc1NC(=O)c1ccc(Nc2ncc(F)c(-c3ccc(OC(F)(F)F)cc3)n2)cc1`, for which the IC50 in series [1] worked out at 3.12 nM.

In turn, `Cc1ccc(CN2CCN(C)CC2)cc1NC(=O)c1ccc(Nc2ncc(F)c(-c3ccc(OC(F)(F)F)cc3)n2)cc1` had an IC50 in series [1] of 2.84 nM. This IC50 and that of the compound before are within 1.5-fold of each other.

The compound `CCN(CC)Cc1ccc(C)c(NC(=O)c2ccc(Nc3nccc(-c4ccc(OC(F)(F)F)cc4)n3)cc2)c1` showed an IC50 in series [1] of 2.31 nM.

Turning to `Cc1ccc(CN2CCOCC2)cc1NC(=O)c1ccc(Nc2ncc(F)c(-c3ccc(OC(F)(F)F)cc3)n2)nc1`, it took 0.78 nM to reach half-maximal inhibition in series [1] (IC50). Also, the Cmax in series [2] amounted to 770 ng/mL. The compound also returned an AUC(0-t) in series [3] of 625 ng·h/mL. In series [4], the Vd came out at 4.62 L/kg. In series [5], the clearance was 26.4 mL/min/kg. The MRT last in series [6] was 1.98 h. In addition, the half-life in series [7] was 121 min.

Take `Cc1ccc(CN2CCCC2)cc1NC(=O)c1ccc(Nc2nccc(-c3ccc(OC(F)(F)F)cc3)n2)cc1`: the midpoint of inhibition in series [1], the IC50, lay at 1.83 nM.

Regarding `O=C(Nc1cccc(CN2CCOCC2)c1)c1ccc(Nc2nccc(-c3ccc(OC(F)(F)F)cc3)n2)cc1`, in series [1], the IC50 is 0.56 nM. The Cmax in series [2] turned out to be 915 ng/mL. This compound also displayed an AUC(0-t) in series [3] of 769 ng·h/mL. The Vd in series [4] was found to be 6.33 L/kg. In series [5], the clearance is 21.5 mL/min/kg. In series [6], this compound had an MRT last of 1.53 h. For the same compound, in series [7], the half-life was 215 min.

For `Cc1ccc(CN2CCCC2)cc1NC(=O)c1ccc(Nc2ncc(F)c(-c3ccc(OC(F)(F)F)cc3)n2)cc1`, the IC50 in series [1] was determined as 5.16 nM. That is a single-digit nanomolar value.

By IC50 is commonly meant the concentration at which inhibition is half-maximal. High values mean weaker potency in that assay, low ones greater potency in that assay. Broadly, the Cmax is the highest concentration seen after dosing. Broadly, the AUC(0-t) is the area under the concentration-time curve up to a stated or last time point. Read a high AUC(0-t) as more exposure. The term clearance denotes the volume of plasma or blood freed of the substance per unit of time. A low value points to a low capacity for elimination. Broadly, the MRT last is a mean duration of stay, worked out from the concentration-time curve. In general, half-life refers to the time needed for the level to fall by half in the phase considered. A low value points to fast loss.
